Measurements taken from ChEMBL document CHEMBL1121627, “Structure--activity relationships in a series of novel 3,4-dihydro-4-oxopyrimido[4,5-b]quinoline-2-carboxylic acid antiallergy agents” (1980).
Active and inactive are the calls of the source.

How the values were obtained:
Rattus norvegicus [1] = assay: Antiallergic activity against reagin induced passive cutaneous anaphylaxis reaction in rats upon intravenous administration.; format: functional
Method in brief: (§1)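 Rat passive cutaneous anaphylaxis. Just before challenge, controls for antihistamine, antiserotonin or nonspecific blockade are given intradermally: 60 µg histamine dihydrochloride and 0.5 µg serotonin-creatinine sulfate. Challenge is iv, 5 mg egg albumin with 2.5 mg Evan's Blue, given immediately after iv drug or 5 min after oral drug. Site scores are summed per group of 5 or 7 and expressed as % inhibition versus control. ED50 is taken from a by-eye dose-response curve, or from least-squares regression when n is larger.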

Rattus norvegicus [2] = assay: Antiallergic activity against reagin induced passive cutaneous anaphylaxis reaction in rats upon peroral administration.; format: functional; conditions: po; method in brief: as §1
Rattus norvegicus [3] = assay: The compound was evaluated for antiallergic activity against reagin induced passive cutaneous anaphylaxis reaction in rats upon peroral administration; at this dose the compound tested was found inactive; format: functional; conditions: po; method in brief: as §1
Rattus norvegicus [4] = assay: The compound was evaluated for antiallergic activity against reagin induced passive cutaneous anaphylaxis reaction in rats upon peroral administration; highest dose at which the compound was tested and found inactive; format: functional; conditions: po; method in brief: as §1
Rattus norvegicus [5] = assay: The compound was evaluated for antiallergic activity against reagin induced passive cutaneous anaphylaxis reaction in rats upon peroral administration, the dose at which the compound was tested and found inactive; format: functional; conditions: po; method in brief: as §1
Rattus norvegicus [6] = assay: The compound was evaluated for antiallergic activity against reagin induced passive cutaneous anaphylaxis reaction in rats upon peroral administration, at this dose the compound tested was found inactive, and is highly active at the same dose if ad ministered in solution of pH >/=10; format: functional; conditions: po; method in brief: as §1
Cavia porcellus = assay: Bronchoconstrictive effect of histamine aerosol in conscious guinea pigs at an iv dose of 30 mg/kg; Bronchoconstrictive effect is unaltered; format: functional, organism-based; design: dose 30 mg/kg
Rattus norvegicus [7] = assay: Inhibition of plasma histamine release induced by antigen challenge in rats assively sensitized with homologus antisera at an iv dose of 0.1 mg/kg; format: functional
Rattus norvegicus [8] = assay: The compound was evaluated for antiallergic activity against reagin induced passive cutaneous anaphylaxis reaction in rats upon peroral administration, pH dependent, more active when administered in solution of pH>/=10; format: functional; conditions: po; method in brief: as §1
Rattus norvegicus [9] = assay: The compound was evaluated for antiallergic activity against reagin induced passive cutaneous anaphylaxis reaction in rats upon peroral administration. at this dose the compound tested was found inactive; format: functional; conditions: po; method in brief: as §1

Structure (SMILES)	ED50 (Rattus norvegicus [1])	ED50 (Rattus norvegicus [2])	also measured
CCOC(=O)c1nc(O)c2cc3ccc(OC)cc3nc2n1	0.8 mg/kg	10 mg/kg	–
CCOC(=O)c1nc(O)c2cc3cc(OCC)c(OCc4ccccc4)cc3nc2n1	0.9 mg/kg	–	ED50 (Rattus norvegicus [3]): > 30 mg/kg
O=C(O)c1nc2nc3ccccc3cc2c(=O)[nH]1	0.2 mg/kg	25 mg/kg	–
COc1cc2cc3c(O)nc(C(=O)NO)nc3nc2cc1OC	< 3 mg/kg	–	ED50 (Rattus norvegicus [4]): > 60 mg/kg
CCOC(=O)c1nc2nc3cc(OC)c(OC)cc3cc2c(=O)n1C	0.8 mg/kg	–	ED50 (Rattus norvegicus [5]): > 30 mg/kg
COc1cc2nc3nc(C(=O)O)nc(O)c3cc2cc1O	< 0.01 mg/kg	–	ED50 (Rattus norvegicus [6]): > 3 mg/kg
CCOC(=O)c1nc(O)c2cc3cc(O)c(OC)cc3nc2n1	0.001 mg/kg	–	ED50 (Rattus norvegicus [6]): > 10 mg/kg
CNC(=O)c1nc(O)c2cc3cc(OC)c(OC)cc3nc2n1	3 mg/kg	–	–
COc1cc2cc3c(O)nc(C(C)=O)nc3nc2cc1OC	2 mg/kg	–	ED50 (Rattus norvegicus [4]): > 10 mg/kg
CCOC(=O)c1nc(O)c2cc3cc(SC)ccc3nc2n1	0.1 mg/kg	8 mg/kg	–
CCOC(=O)c1nc(=O)c2cc3cc(OC)c(OC)cc3nc2[nH]1 [PIROLATE]	0.007 mg/kg	1 mg/kg	Activity (Cavia porcellus): inactive; inhibition in vivo at 0.1 mg/kg (Rattus norvegicus [7]): 92%
O=C(O)c1nc(O)c2cc3cc(O)ccc3nc2n1	0.01 mg/kg	–	ED50 (Rattus norvegicus [6]): > 10 mg/kg
CCOC(=O)CNC(=O)c1nc(O)c2cc3cc(OC)c(OC)cc3nc2n1	6 mg/kg	–	–
CCOC(=O)c1nc(O)c2c(-c3ccccc3)c3ccccc3nc2n1	0.3 mg/kg	10 mg/kg	–
CCCCOC(=O)c1nc(O)c2cc3cc(OC)c(OC)cc3nc2n1	0.003 mg/kg	10 mg/kg	–
CCOC(=O)c1nc(O)c2cc3cc(OC)c(OCC)cc3nc2n1	0.007 mg/kg	2 mg/kg	–
CCCCOC(=O)c1nc(O)c2cc3ccccc3nc2n1	0.06 mg/kg	30 mg/kg	–
CCOC(=O)c1nc(O)c2cc3cc(OC)c(OC)c(OC)c3nc2n1	0.8 mg/kg	10 mg/kg	–
CCNC(=O)c1nc(O)c2cc3ccccc3nc2n1	3 mg/kg	–	–

Structure (SMILES)	ED50 (Rattus norvegicus [1])	ED50 (Rattus norvegicus [2])	also measured
CCOC(=O)c1nc(O)c2cc3cc(OCc4ccccc4)ccc3nc2n1	0.9 mg/kg	10 mg/kg	–
CCOC(=O)c1nc(O)c2cc3cc(OCC)c(OC)cc3nc2n1	0.002 mg/kg	0.3 mg/kg	–
CCOC(=O)CCCn1c(C(=O)OCC)nc2nc3cc(OC)c(OC)cc3cc2c1=O	0.1 mg/kg	–	ED50 (Rattus norvegicus [5]): > 10 mg/kg
CCOC(=O)c1nc(O)c2cc3c(Cl)cccc3nc2n1	0.2 mg/kg	30 mg/kg	–
CCCCOC(=O)c1nc(O)c2cc3cc(O)c(OC)cc3nc2n1	0.008 mg/kg	–	ED50 (Rattus norvegicus [8]): 10 mg/kg
CCOC(=O)c1nc(O)c2cc3ccccc3nc2n1	0.1 mg/kg	3 mg/kg	–
CCOC(=O)c1nc(O)c2cc3cc4c(cc3nc2n1)OCO4	0.5 mg/kg	30 mg/kg	–
COc1cc2cc3c(O)nc(C(N)=O)nc3nc2cc1OC	3 mg/kg	30 mg/kg	–
CCOC(=O)c1nc(O)c2cc3cc(OCc4ccccc4)c(OC)cc3nc2n1	3 mg/kg	–	ED50 (Rattus norvegicus [3]): > 10 mg/kg
COc1cc2cc3c(O)nc(C(F)(F)F)nc3nc2cc1OC	> 10 mg/kg	–	–
CCOC(=O)c1nc(O)c2cc3cc(OC)c(O)cc3nc2n1	1 mg/kg	–	ED50 (Rattus norvegicus [6]): > 3 mg/kg
CCOC(=O)c1nc(O)c2cc3cc(F)ccc3nc2n1	0.3 mg/kg	30 mg/kg	–
CCOC(=O)c1nc(O)c2cc3ccc(F)cc3nc2n1	0.3 mg/kg	30 mg/kg	–
O=C([O-])c1cc(=O)c2c(OCC(O)COc3cccc4oc(C(=O)[O-])cc(=O)c34)cccc2o1.[Na+].[Na+] [CROMOLYN SODIUM]	0.8 mg/kg	–	ED50 (Rattus norvegicus [5]): > 300 mg/kg
CCOC(=O)c1nc(O)c2cc3cc(OC(C)=O)c(OC)cc3nc2n1	0.007 mg/kg	–	ED50 (Rattus norvegicus [8]): 10 mg/kg
CCOC(=O)c1nc(O)c2cc3cc(Sc4ccc(OC)cc4)ccc3nc2n1	3 mg/kg	30 mg/kg	–
CCOC(=O)c1nc(O)c2cc3cc(OC)cc(OC)c3nc2n1	0.5 mg/kg	30 mg/kg	–
CCOC(=O)c1nc(O)c2cc3ccc(OC)c(OC)c3nc2n1	0.2 mg/kg	60 mg/kg	–
COc1cc2cc3c(O)nc(C(=O)[O-])nc3nc2cc1OC.[Na+]	0.005 mg/kg	10 mg/kg	–

Structure (SMILES)	ED50 (Rattus norvegicus [1])	ED50 (Rattus norvegicus [2])	also measured
COc1cc2cc3c(O)nc(-c4ccccc4)nc3nc2cc1OC	3 mg/kg	–	–
CCOC(=O)c1nc(O)c2cc3cc(OC)c(OCc4ccccc4)cc3nc2n1	0.8 mg/kg	–	ED50 (Rattus norvegicus [9]): > 30 mg/kg
CCOC(=O)Cn1c(C(=O)OCC)nc2nc3cc(OC)c(OC)cc3cc2c1=O	3 mg/kg	–	–
CCCCOc1cc2nc3nc(C(=O)OCC)nc(O)c3cc2cc1OCC	0.3 mg/kg	5 mg/kg	–
CCOC(=O)c1nc(O)c2cc3cc(O)ccc3nc2n1	0.7 mg/kg	–	ED50 (Rattus norvegicus [8]): 10 mg/kg
COc1cc2cc3c(O)ncnc3nc2cc1OC	3 mg/kg	–	–
CCOC(=O)c1nc(O)c2cc3c(OC)ccc(OC)c3nc2n1	0.6 mg/kg	30 mg/kg	–
CCOC(=O)c1nc(O)c2cc3cc(Cl)ccc3nc2n1	0.4 mg/kg	30 mg/kg	–
CCOC(=O)c1nc(O)c2cc3cc(OC)ccc3nc2n1	0.03 mg/kg	20 mg/kg	–
COc1cc2cc3c(O)nc(C(=O)OCCO)nc3nc2cc1OC	< 0.03 mg/kg	10 mg/kg	–
COc1cc2cc3c(=O)[nH]c(=O)[nH]c3nc2cc1OC	3 mg/kg	–	–
NC(=O)c1nc(O)c2cc3ccccc3nc2n1	1.3 mg/kg	60 mg/kg	–
CCOC(=O)c1nc(O)c2cc3cc(OCC)c(OCC)cc3nc2n1	0.01 mg/kg	1 mg/kg	–
CCc1nc(O)c2cc3cc(OC)c(OC)cc3nc2n1	3 mg/kg	–	ED50 (Rattus norvegicus [4]): > 60 mg/kg
CCNC(=O)c1nc(O)c2cc3cc(OC)c(OC)cc3nc2n1	3 mg/kg	–	–
CCOC(=O)c1nc(O)c2cc3cc4c(cc3nc2n1)OCCO4	1 mg/kg	–	–
COc1cc2cc3c(O)nc(C)nc3nc2cc1OC	0.4 mg/kg	1 mg/kg	–
CCOC(=O)c1nc(O)c2cc3cc([S+](C)[O-])ccc3nc2n1 (centres undefined)	0.2 mg/kg	30 mg/kg	–
